In data set [1] the test system is Mycobacterium tuberculosis. Put plainly: Antitubercular activity against Mycobacterium tuberculosis infected in BALB/c mouse assessed as reduction in bacterial burden at 100 mg/kg, po qd administered every 5 days a week for 3 weeks. It counts as functional, organism-based. Summed up: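 Acute infection model in BALB/c mice: dosing at 100 mg/kg daily, 5 days a week for 3 weeks, starting day 11 after infection. Read-out is CFU reduction in treated mice, usually reported as a ratio of mean CFU reduction versus mice given the reference nitroimidazole.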

In the next data set the test system is Trypanosoma cruzi. Put plainly: […] activity against Trypanosoma cruzi infected in human MRC-5 cells by luciferase reporter gene assay. The class given is functional, cell-based. Conditions: MRC5. Summed up:
(§1)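 Run at LMPH as IC50 determinations. L. infantum was grown in primary peritoneal mouse macrophages and T. cruzi on human lung fibroblasts (MRC-5). Each value is the mean of at least two independent determinations, run alongside MRC-5 and macrophage cytotoxicity tests.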

Data set [2] is described as follows: Extrapolated AUCinfinity in swiss albino mouse plasma at 40 mg/kg, po by LC-MS/MS analysis.
The nature of data set [3]: Apparent permeability from apical to basolateral side in human Caco2 cells after 150 mins by LC-MS/MS analysis. The class given is ADME, cell-based. Conditions: Caco-2.
The nature of data set [4]: Apparent permeability from basolateral to apical side in human Caco2 cells after 150 mins by LC-MS/MS analysis. The class given is ADME, cell-based. Conditions: Caco-2.
A further data set has as its system Leishmania infantum. The experiment in a line: Antileishmanial activity against Leishmania infantum infected in primary peritoneal mouse macrophages by luciferase reporter gene assay. The class given is functional. The method, boiled down:
as §1

Each structure is given as a SMILES string. Activity calls are given as the source filed them. The rule behind the calls is not given here.

In the case of `O=[N+]([O-])c1cn2c(n1)OC[C@@H](OCc1ccc(OC(F)(F)F)cc1)C2`, in data set [1], the outcome was Active.
In turn, `O=[N+]([O-])c1cn2c(n1)OC(COc1ccc(OC(F)(F)F)cc1)CC2` (stereo not drawn) had an IC50 in the data set with Trypanosoma cruzi of 61 nM. This counts as double-digit nanomolar.
On to `C[C@]1(COCc2ccc(-c3ccc(OC(F)(F)F)cc3)cc2)CCn2cc([N+](=O)[O-])nc2O1`, for which, in data set [1], the result was Active.
In the data set on Trypanosoma cruzi, `O=[N+]([O-])c1cn2c(n1)OC(COc1ccc(-c3ccc(F)cc3)cc1)CC2` (stereo not drawn) returned an IC50 of 63 nM.
Regarding `O=[N+]([O-])c1cn2c(n1)OC(COCc1ccc(-c3ccc(OC(F)(F)F)cc3)cc1)CC2` (stereo not drawn), in data set [2], the AUC(0-inf) was 47100 ng·h/mL.
Consider `C[C@]1(COc2ccc(OC(F)(F)F)cc2)Cn2cc([N+](=O)[O-])nc2O1`, for which the Papp A→B at […] in data set [3] is 22.6 ×10⁻⁶ cm/s. The Papp B→A at […] in data set [4] amounted to 24.7 ×10⁻⁶ cm/s.
For the compound `O=[N+]([O-])c1cn2c(n1)OC(COc1ccc(-c3ccc(F)nc3)nc1)CC2` (stereo not drawn), the IC50 in the data set with Leishmania infantum is > 64000 nM.

Values taken from ChEMBL document CHEMBL4049454, “7-Substituted 2-Nitro-5,6-dihydroimidazo[2,1-b][1,3]oxazines: Novel Antitubercular Agents Lead to a New Preclinical Candidate for Visceral Leishmaniasis” (J Med Chem, 2017).
